Among the data in ChEMBL document CHEMBL1147655, “Design and synthesis of 8-octyl-benzolactam-V9, a selective activator for protein kinase C epsilon and eta” (J Med Chem, 2006) are Ratio and Ki values, retold here.

The structures appear in SMILES notation.

One may read the Ki as a measure of affinity in units of concentration, obtained from inhibition or displacement. Lower therefore signals a stronger hold on the target.

The target of assay [1] is T1, Protein kinase C gamma type (Homo sapiens, UniProt P05129). Kind of assay: Induction of GFP-tagged PKC gamma translocation in HeLa cells measured as ratio of fluorescence intensity in plasma membrane to cytosol at 10 uM. Type of assay: cell-based. The method, boiled down:
(§1)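 HeLa cells transfected with GFP-fused PKC isozyme, cultured 16-48 h, then medium switched to HEPES buffer (135 mM NaCl, 5.4 mM KCl, 1 mM MgCl2, 1.8 mM CaCl2, 5 mM HEPES, 10 mM glucose, pH 7.3). Compound added at stated final concentration, 37 °C; confocal time series (488 nm excitation, 505-550 nm emission). R = membrane/mean cytosolic intensity from line profiles; maximum R reported, SD of at least three measurements.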

Assay [2] concerns the target T2, Protein kinase C delta type (Homo sapiens, UniProt Q05655). Kind of assay: Induction of GFP-tagged PKC delta translocation in HeLa cells measured as ratio of fluorescence intensity in plasma membrane to cytosol at 10 uM. The assay is classed as cell-based. In outline:
as §1
Target sequence in this assay (Q05655 whole entry, looked up): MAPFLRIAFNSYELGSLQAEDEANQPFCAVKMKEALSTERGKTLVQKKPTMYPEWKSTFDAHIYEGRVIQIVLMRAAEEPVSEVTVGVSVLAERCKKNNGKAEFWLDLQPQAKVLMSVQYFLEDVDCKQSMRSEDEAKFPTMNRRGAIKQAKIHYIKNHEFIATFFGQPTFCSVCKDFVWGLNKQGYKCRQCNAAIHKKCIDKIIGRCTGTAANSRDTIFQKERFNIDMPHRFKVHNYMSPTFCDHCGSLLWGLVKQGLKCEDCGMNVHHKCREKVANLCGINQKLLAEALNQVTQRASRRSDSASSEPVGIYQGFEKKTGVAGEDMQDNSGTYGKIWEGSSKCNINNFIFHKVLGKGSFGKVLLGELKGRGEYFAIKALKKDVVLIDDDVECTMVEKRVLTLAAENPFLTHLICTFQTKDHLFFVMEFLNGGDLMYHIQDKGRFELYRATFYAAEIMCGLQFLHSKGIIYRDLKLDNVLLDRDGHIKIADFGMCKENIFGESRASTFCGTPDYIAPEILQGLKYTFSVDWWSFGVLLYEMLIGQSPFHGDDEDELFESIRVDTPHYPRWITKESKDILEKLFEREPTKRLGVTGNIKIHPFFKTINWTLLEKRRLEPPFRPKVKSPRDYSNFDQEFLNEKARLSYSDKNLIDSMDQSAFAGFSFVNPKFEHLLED

For assay [3], the target named is T3, Protein kinase C epsilon type (Homo sapiens) (UniProt Q02156).
T3 sequence (whole entry): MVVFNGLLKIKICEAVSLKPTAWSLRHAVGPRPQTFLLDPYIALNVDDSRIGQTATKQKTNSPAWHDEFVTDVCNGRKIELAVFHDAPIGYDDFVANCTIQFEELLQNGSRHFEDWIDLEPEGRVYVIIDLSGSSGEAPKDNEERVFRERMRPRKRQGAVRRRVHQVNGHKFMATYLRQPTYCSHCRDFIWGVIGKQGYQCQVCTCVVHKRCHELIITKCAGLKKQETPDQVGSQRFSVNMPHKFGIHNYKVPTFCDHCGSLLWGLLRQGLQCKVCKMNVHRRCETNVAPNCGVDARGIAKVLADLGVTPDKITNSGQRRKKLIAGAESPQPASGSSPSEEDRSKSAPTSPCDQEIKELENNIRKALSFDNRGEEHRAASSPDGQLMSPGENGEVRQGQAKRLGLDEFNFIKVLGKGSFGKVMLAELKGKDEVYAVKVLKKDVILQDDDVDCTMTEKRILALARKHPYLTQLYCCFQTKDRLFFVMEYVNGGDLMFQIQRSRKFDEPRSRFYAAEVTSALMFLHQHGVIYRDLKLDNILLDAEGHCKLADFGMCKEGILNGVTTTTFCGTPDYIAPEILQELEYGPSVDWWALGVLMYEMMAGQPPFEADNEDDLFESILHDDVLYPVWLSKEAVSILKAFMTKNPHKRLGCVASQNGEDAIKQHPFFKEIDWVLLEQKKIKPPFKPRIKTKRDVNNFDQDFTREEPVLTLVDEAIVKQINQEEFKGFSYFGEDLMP
Kind of assay: Induction of GFP-tagged PKC epsilon translocation in HeLa cells measured as ratio of fluorescence intensity in plasma membrane to cytosol at 10 uM. Type of assay: cell-based. The method, boiled down: as §1

Assay [4] has as its target T4, Protein kinase C beta type (Homo sapiens, UniProt P05771). Kind of assay: Induction of GFP-tagged PKC beta translocation in HeLa cells measured as ratio of fluorescence intensity in plasma membrane to cytosol at 10 uM. Type of assay: cell-based. The method, boiled down:
as §1
Target sequence in this assay (P05771 2-671 limits assumed): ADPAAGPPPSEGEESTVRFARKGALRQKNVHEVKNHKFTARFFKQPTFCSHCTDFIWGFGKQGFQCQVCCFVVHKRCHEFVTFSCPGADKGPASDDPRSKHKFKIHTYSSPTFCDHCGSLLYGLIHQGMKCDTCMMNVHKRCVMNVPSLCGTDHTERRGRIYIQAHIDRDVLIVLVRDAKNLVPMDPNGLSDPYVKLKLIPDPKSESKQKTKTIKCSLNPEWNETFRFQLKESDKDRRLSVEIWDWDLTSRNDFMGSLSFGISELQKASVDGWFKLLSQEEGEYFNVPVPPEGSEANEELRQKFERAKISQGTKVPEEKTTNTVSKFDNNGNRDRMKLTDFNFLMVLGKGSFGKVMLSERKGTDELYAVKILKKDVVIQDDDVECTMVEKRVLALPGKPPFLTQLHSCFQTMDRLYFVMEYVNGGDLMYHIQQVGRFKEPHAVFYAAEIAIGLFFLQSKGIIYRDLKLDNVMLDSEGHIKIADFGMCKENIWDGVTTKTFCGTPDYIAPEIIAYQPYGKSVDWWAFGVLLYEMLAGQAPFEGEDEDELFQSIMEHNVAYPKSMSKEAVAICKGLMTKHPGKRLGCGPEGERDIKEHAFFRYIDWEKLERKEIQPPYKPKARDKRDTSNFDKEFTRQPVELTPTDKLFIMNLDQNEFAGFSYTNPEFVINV

Assay [5] addresses T3, Protein kinase C epsilon type (Homo sapiens). Kind of assay: Induction of GFP-tagged PKC epsilon translocation in HeLa cells measured as ratio of fluorescence intensity in plasma membrane to cytosol at 1 uM. Type of assay: cell-based. The method, boiled down:
as §1

The target is the same in assay [6]. Kind of assay: Induction of GFP-tagged PKC epsilon translocation in HeLa cells measured as ratio of fluorescence intensity in plasma membrane to cytosol at 0.5 uM. The assay is classed as cell-based. In outline:
as §1

Assay [7] deals with T5, Protein kinase C eta type (Homo sapiens, UniProt P24723). Kind of assay: Induction of GFP-tagged PKC eta translocation in HeLa cells measured as ratio of fluorescence intensity in plasma membrane to cytosol at 10 uM. Type of assay: cell-based. The method, boiled down: as §1
T5 sequence (P24723 whole entry): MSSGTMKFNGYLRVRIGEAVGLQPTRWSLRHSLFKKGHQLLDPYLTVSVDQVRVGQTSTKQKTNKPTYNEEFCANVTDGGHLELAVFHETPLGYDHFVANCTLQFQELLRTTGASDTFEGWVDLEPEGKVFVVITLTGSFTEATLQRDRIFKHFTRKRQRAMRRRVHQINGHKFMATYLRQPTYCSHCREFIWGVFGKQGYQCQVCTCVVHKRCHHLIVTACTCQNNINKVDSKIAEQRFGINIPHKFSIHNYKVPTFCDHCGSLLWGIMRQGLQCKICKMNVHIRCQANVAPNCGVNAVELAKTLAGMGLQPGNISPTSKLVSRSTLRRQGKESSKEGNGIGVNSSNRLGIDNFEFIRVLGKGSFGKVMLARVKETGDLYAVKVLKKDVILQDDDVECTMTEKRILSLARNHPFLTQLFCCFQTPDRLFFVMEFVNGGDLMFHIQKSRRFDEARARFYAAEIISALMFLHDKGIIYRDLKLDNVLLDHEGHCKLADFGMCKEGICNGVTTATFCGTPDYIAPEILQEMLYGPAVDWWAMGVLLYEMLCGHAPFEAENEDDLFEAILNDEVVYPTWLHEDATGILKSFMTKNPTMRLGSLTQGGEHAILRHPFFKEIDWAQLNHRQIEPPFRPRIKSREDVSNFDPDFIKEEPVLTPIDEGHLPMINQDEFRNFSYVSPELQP
Assay [8] concerns the target T5, Protein kinase C eta type. Kind of assay: Induction of GFP-tagged PKC eta translocation in HeLa cells measured as ratio of fluorescence intensity in plasma membrane to cytosol at 1 uM. The assay is classed as cell-based. In outline: as §1
Assay [9] deals with T5, Protein kinase C eta type. Kind of assay: Induction of GFP-tagged PKC eta translocation in HeLa cells measured as ratio of fluorescence intensity in plasma membrane to cytosol at 0.5 uM. Type of assay: cell-based. In outline: as §1
Assay [10] addresses T6, Protein kinase C alpha type (Homo sapiens, UniProt P17252). Kind of assay: Displacement of [3H]phorbol 12,13-dibutyrate from PKC alpha-C1A. For orientation: Loss of bound radioactivity is the signal in a displacement assay; it reports binding, not function.
In assay [11] the target is T6, Protein kinase C alpha type. Kind of assay: Displacement of [3H]phorbol 12,13-dibutyrate from PKC alpha-C1B.
Assay [12] has as its target T4, Protein kinase C beta type. Kind of assay: Displacement of [3H]phorbol 12,13-dibutyrate from PKC beta-C1A.
Target sequence in this assay (P05771 whole entry): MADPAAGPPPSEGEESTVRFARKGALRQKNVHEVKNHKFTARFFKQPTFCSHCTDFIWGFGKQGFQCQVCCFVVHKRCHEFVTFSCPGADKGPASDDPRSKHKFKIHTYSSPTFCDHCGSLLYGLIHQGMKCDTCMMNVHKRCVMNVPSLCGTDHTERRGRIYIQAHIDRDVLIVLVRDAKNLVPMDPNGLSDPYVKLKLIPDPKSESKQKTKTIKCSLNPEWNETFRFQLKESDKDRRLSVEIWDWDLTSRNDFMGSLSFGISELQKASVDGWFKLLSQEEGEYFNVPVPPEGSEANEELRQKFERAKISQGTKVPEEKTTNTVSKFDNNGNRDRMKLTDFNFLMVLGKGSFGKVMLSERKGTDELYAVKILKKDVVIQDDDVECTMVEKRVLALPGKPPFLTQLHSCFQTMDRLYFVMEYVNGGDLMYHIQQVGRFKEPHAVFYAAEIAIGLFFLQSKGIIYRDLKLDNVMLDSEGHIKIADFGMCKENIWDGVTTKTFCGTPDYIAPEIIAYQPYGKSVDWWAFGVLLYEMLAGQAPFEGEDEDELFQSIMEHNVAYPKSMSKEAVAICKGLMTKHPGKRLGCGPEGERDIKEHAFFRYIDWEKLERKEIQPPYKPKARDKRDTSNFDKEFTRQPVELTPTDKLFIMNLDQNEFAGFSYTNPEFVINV
The target in assay [13] is T4, Protein kinase C beta type. Kind of assay: Displacement of [3H]phorbol 12,13-dibutyrate from PKC beta-C1B.
Target sequence in this assay (P05771 whole entry): as above
Assay [14] has as its target T1, Protein kinase C gamma type. Kind of assay: Displacement of [3H]phorbol 12,13-dibutyrate from PKC gamma-C1A.
Assay [15] deals with T6, Protein kinase C alpha type. Kind of assay: Induction of GFP-tagged PKC alpha translocation in HeLa cells measured as ratio of fluorescence intensity in plasma membrane to cytosol at 10 uM. Type of assay: cell-based. In outline: as §1
Assay [16] deals with T1, Protein kinase C gamma type. Kind of assay: Displacement of [3H]phorbol 12,13-dibutyrate from PKC gamma-C1B.
In assay [17] the target is T2, Protein kinase C delta type. Kind of assay: Displacement of [3H]phorbol 12,13-dibutyrate from PKC delta-C1A.
Assay [18] has the same target. Kind of assay: Displacement of [3H]phorbol 12,13-dibutyrate from PKC delta-C1B.
In assay [19] the target is T7, Protein kinase C epsilon type (Homo sapiens, UniProt Q02156).
T7 sequence (Q02156 whole entry): T3 sequence (whole entry)
Kind of assay: Displacement of [3H]phorbol 12,13-dibutyrate from PKC epsilon-C1A.

The target in assay [20] is T7, Protein kinase C epsilon type. Kind of assay: Displacement of [3H]phorbol 12,13-dibutyrate from PKC epsilon-C1B.
For assay [21], the target named is T5, Protein kinase C eta type. Kind of assay: Displacement of [3H]phorbol 12,13-dibutyrate from PKC eta-C1A.
In assay [22] the target is T5, Protein kinase C eta type. Kind of assay: Displacement of [3H]phorbol 12,13-dibutyrate from PKC eta-C1B.
The target in assay [23] is Protein kinase C theta type (Homo sapiens, UniProt Q04759). Kind of assay: Displacement of [3H]phorbol 12,13-dibutyrate from PKC theta-C1B.
Assay [24] has as its target T4, Protein kinase C beta type. Kind of assay: Induction of GFP-tagged PKC beta translocation in HeLa cells measured as ratio of fluorescence intensity in plasma membrane to cytosol at 1 uM. The assay is classed as cell-based. In outline:
as §1
Target sequence in this assay (P05771 2-671 limits assumed): as the sequence (P05771 2-671 limits assumed) above

For assay [25], the target named is T4, Protein kinase C beta type. Kind of assay: Induction of GFP-tagged PKC beta translocation in HeLa cells measured as ratio of fluorescence intensity in plasma membrane to cytosol at 0.5 uM. Type of assay: cell-based. In outline: as §1
Target sequence in this assay (P05771 2-671 limits assumed): as above
Assay [26] deals with T1, Protein kinase C gamma type. Kind of assay: Induction of GFP-tagged PKC gamma translocation in HeLa cells measured as ratio of fluorescence intensity in plasma membrane to cytosol at 1 uM. Type of assay: cell-based. In outline:
as §1

For assay [27], the target named is T2, Protein kinase C delta type. Kind of assay: Induction of GFP-tagged PKC delta translocation in HeLa cells measured as ratio of fluorescence intensity in plasma membrane to cytosol at 1 uM. Type of assay: cell-based. The method, boiled down:
as §1
Target sequence in this assay (Q05655 whole entry, looked up): as the sequence (Q05655 whole entry, looked up) above

Assay [28] addresses T6, Protein kinase C alpha type. Kind of assay: Induction of GFP-tagged PKC alpha translocation in HeLa cells measured as ratio of fluorescence intensity in plasma membrane to cytosol at 1 uM. Type of assay: cell-based. In outline:
as §1

For the compound `CCCCCCCCc1cccc2c1CC[C@@H](CO)NC(=O)[C@H](C(C)C)N2C`, the Ratio stood at 0.97 in assay [1]; 0.95 in [2]; 1.96 in assay [3]; 0.97 in assay [4]; 1.66 in assay [5]; 1.65 in [6]. For the same compound, the Ratio worked out at 1.72 in assay [7], 1.46 in [8], 0.97 in [9] and 0.98 in assay [15]. The Ki in assay [10] was above 10 µM; in assay [11], above 10 µM; in [12], above 10 µM; in assay [13] it was above 10 µM; in assay [14], above 10 µM; in [16], 5.2 µM. The Ki in [17] was above 10 µM; in assay [18], 216 nM; in assay [19], above 10 µM; in assay [20] it was 510 nM; in assay [21] it was above 10 µM; in [22], 144 nM. The Ki in assay [23] came out at 290 nM.
Consider `CCCCCCN1C[C@H]2C[C@@H](CO)NC(=O)[C@H](C(C)C)N(C)c3cccc1c32`, for which the Ratio in [24] came to 2.39; in [25], 0.95; in [1], 1.53; in [26], 0.96; in assay [2], 2.41; in [27], 0.9. Also, the Ratio is 4.29 in assay [3]; 2.38 in assay [4]; 2.73 in assay [5]; 2.42 in [6]; 1.92 in [7]; 1.84 in assay [8]. Besides, the results for the Ratio in [9], in [15] and in assay [28] were 1.01, 1.79 and 0.97, respectively.
